# CHO parental Ca: counter-screen: ATP calcium response change in parental CHO cells; parental CHO-K1, ATP-induced calcium, Fluo-8 fluorescence; inhibition, % at 5.6 µM; actives 0.63% (n = 330,000); AID 463079;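 active = inhibition above that plate's mean sample inhibition plus 3 SD, cut at about 26% in these data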;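 also: 0% = ATP-challenged DMSO wells and 100% = DMSO wells without ATP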
#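 Assay system: untransfected parental CHO cell line. Also added: ATP agonist challenge. Dosing: one dose, 5.6 µM nominal. Measured by: Fluo-8 fluorescence. Read-out: % inhibition. Benchmarks: ATP wells versus no-ATP DMSO wells. Repeats: no replicates.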
# OX1R antag-1: human HCRTR1 antagonism | O43613 | CHO/OX1R cells, Fluo-8 calcium fluorescence, orexin A | inhibition, % at 5 µM | actives 0.43% (n = 330,000) | AID 434989;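 active = inhibition above its plate's threshold, mean inhibition of all tested compounds on the plate plus 3 SD, cut at about 37% in these data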;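 also: 0% = orexin A challenge wells and 100% = SB-334867-A antagonist wells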
# Target sequence (O43613 whole entry, looked up): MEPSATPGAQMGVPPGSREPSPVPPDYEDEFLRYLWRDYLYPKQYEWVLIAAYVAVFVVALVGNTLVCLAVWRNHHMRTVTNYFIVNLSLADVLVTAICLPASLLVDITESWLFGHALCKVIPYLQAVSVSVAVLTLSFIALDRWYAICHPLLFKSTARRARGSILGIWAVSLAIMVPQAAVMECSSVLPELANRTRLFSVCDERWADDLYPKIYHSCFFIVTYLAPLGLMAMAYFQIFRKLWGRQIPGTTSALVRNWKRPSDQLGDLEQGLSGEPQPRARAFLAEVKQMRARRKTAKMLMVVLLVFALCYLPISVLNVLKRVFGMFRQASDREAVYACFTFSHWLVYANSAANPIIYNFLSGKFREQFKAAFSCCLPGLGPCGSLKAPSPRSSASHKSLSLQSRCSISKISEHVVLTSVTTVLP
# GPR7 antagonist: antagonists of human GPR7 (neuropeptides B/W receptor 1); GPR7-expressing cells, fluorescence antagonist assay; inhibition, % at 4.4 µM; P48145; actives 1.1% (n = 290,000); in the data active = inhibition above about 16%, passing the limit was not always enough;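 also: cells stimulated with the agonist NPW; 0% = agonist with vehicle and 100% = vehicle without agonist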
# Target sequence (P48145 whole entry, looked up): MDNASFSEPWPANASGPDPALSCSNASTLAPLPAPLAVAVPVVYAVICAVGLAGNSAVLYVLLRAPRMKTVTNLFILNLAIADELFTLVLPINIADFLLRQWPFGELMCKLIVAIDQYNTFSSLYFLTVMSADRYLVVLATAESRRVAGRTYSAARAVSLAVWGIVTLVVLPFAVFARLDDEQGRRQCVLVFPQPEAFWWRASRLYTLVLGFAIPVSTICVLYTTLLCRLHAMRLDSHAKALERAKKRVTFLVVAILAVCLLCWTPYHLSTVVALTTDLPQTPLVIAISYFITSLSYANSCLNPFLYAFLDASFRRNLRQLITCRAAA
# TAAR1 ag: agonists of human TAAR1. Q96RJ0. CHO RD-HGA16 TAAR1, Fluo-8 calcium fluorescence; vehicle wells 0%, saturating PEA agonist 100%. activation, % at 3 µM. actives 0.99% (n = 360,000);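 active = activation above the mean activation of all test compounds in the run plus 3 SD, cut at about 38% in these data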
#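 Assay system: CHO-derived RD-HGA16 cells with stable Gα16 and human TAAR1; timing: 17-24 h seeding, 75 min 37 °C dye, 30 min RT; read-out: % activation from peak over basal fluorescence ratio, DMSO-to-PEA scaled; measured by: kinetic Fluo-8 calcium fluorescence; benchmarks: low control DMSO, high control PEA (EC100); doses: 3 µM single concentration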
# TAAR1 antag: human TAAR1 antagonism | CHO RD-HGA16 TAAR1, Fluo-8 calcium fluorescence, antagonist | actives 1.5% (n = 360,000) | inhibition, % at 3 µM;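 active = inhibition above a per-plate cutoff, the mean inhibition of test compounds on that plate plus 3 SD, cut at about 49% in these data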;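 also: 0% = DMSO plus EC80 beta-PEA response and 100% = DMSO alone without agonist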
#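 Material: RD-HGA16 CHO cells with stable hTAAR1 and Gα16; Dosing: single nominal final test compound concentration of 3 µM; Schedule: seeding 17-24 h prior, 75-min 37 °C, 30-min RT dye loading; Detection: kinetic Fluo-8 calcium fluorescence measurement; Measure: % inhibition from peak post-agonist over basal fluorescence ratio; Benchmarks: vehicle and agonist controls.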
# OX1R antag-2: blocks the human orexin 1 receptor; O43613; OX1R-expressing cells, FRET antagonist read-out; inhibition, % at 6.6 µM; actives 1.8% (n = 330,000); in the data active = inhibition mostly above about 38%, no sharp cut-off; inactive = mostly below about 40%;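 also: 0% = agonist challenge alone and 100% = reference antagonist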
# TAAR1 ag confirm: confirmation of human TAAR1 agonists. shares compounds with TAAR1 ag. CHO RD-HGA16 TAAR1, Fluo-8 calcium fluorescence; scaled: DMSO 0%, maximal phenethylamine 100%. activation, % at 3 µM. actives 82% (n = 2,400). AID 651783;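 active = activation above a cutoff set at the run's mean compound activation plus 3 SD, cut at about 39% in these data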
# Ga16 ag counter: nonselective agonism, TAAR1 counter-screen. shares compounds with TAAR1 ag. CHO-Ga16 parental, Fluo-8 calcium fluorescence; normalized to maximal ATP response, DMSO zero. activation, % at 3 µM. actives 50% (n = 2,400);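 active = activation above the run cutoff, the mean activation over all tested wells plus 3 SD, cut at about 12% in these data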;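 also: 0% = DMSO wells and 100% = maximal ATP response on the peak over basal ratio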
# TAAR1 desensitize: human TAAR1 agonist that also desensitizes the receptor; inhibition, % at 3 µM; actives 46% (n = 2,400); CHO RD-HGA16 hTAAR1, Fluo-8 calcium, beta-PEA response inhibition; shares compounds with TAAR1 ag;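 active = inhibition above the run cutoff, the mean inhibition of all test compounds plus 3 SD, cut at about 49% in these data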;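 also: beta-PEA stimulus applied at its EC80; loss of beta-PEA calcium signal after compound pretreatment read as receptor desensitization; 0% = DMSO with beta-PEA at EC80 and 100% = DMSO alone without agonist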
# Ga16 antag count: nonselective Ga16 antagonism, counter-screen; inhibition, % at 3 µM; shares compounds with TAAR1 ag; CHO-Ga16 ATP-induced calcium, Fluo-8 fluorescence; actives 39% (n = 2,400);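 active = inhibition above the plate's mean compound inhibition plus 3 SD, computed per plate, cut at about 22% in these data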;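 also: 0% = EC80 ATP with DMSO and 100% = DMSO wells without ATP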
# Starred values were filed as active, the others as inactive; nt = not tested or not shown. An excerpt weighted towards active compounds, which were near 4.6% of everything screened.
SMILES,CHO parental Ca,OX1R antag-1,GPR7 antagonist,TAAR1 ag,TAAR1 antag,OX1R antag-2,TAAR1 ag confirm,Ga16 ag counter,TAAR1 desensitize,Ga16 antag count
Cn1cnnc1SCC(=O)Nc1ccc2nc(SCc3ccccc3)sc2c1,-34,-34,25,44*,2,29,48*,21*,24,25*
C=CCn1c(N)c(C(=O)Nc2ccc(C)cc2)sc1=S,-7,-11,1,62*,40,17,-4,-1,1,12
O=C(Nc1ccc(Cl)c(Cl)c1)N1CCC(N2CCCCC2)CC1,-5,-17,4,0,-21,9,nt,nt,nt,nt
Cc1sc2ncnc(N3CCC(C(=O)N(C)CC(=O)Nc4ccc(Cl)c(C(F)(F)F)c4)CC3)c2c1C,6,-24,nt,7,39,26,nt,nt,nt,nt
O=C(CSc1nc2[nH]ncc2c(=O)n1-c1ccccc1)c1ccc2c(c1)OCCO2,2,-5,-1,75*,58*,17,67*,21*,50*,27*
NC(=O)c1ccsc1NC(=O)COC(=O)CCc1ccccc1,nt,nt,nt,17,44,nt,nt,nt,nt,nt
COc1ccc(NC(=O)N(C)C[C@H]2Oc3cc(Br)ccc3S(=O)(=O)N([C@H](C)CO)C[C@@H]2C)cc1,nt,nt,nt,-1,0,nt,nt,nt,nt,nt
O=C(Cc1n[nH]c(=O)[nH]c1=O)N/N=C/c1ccccc1O,-1,-9,-3,nt,nt,15,nt,3,nt,14
COc1ccc(C2(c3ccc(OC)cc3)NC(=O)N(CC(=O)Nc3cc(C)ccc3OC)C2=O)cc1,-1,1,-13,4,22,11,nt,nt,nt,nt
NCCCCCc1nnc(SCc2ccc(Cl)c(Cl)c2)o1,-11,-14,4,50*,3,7,62*,6,31,5
CCCCC(=O)NC(=S)NNC(=O)c1ccc(OC)cc1,14,7,-4,85*,38,8,99*,82*,51*,44*
O=C(COc1ccc(Cl)cc1Cl)NC(=S)N1CCCc2ccccc21,-10,1,-4,51*,-16,37,30,6,2,9
O=c1oc2c(O)cccc2cc1-c1nc2ccccc2[nH]1,nt,nt,-9,83*,9,nt,93*,90*,46,29*
O=C(COC(=O)Cn1cnc2ccccc2c1=O)Nc1ccc(Cl)cc1,-17,-17,-6,49*,14,12,66*,2,28,4
O=C1C=C(N2CCOCC2)c2cccc3cccc1c23,nt,nt,nt,11,0,nt,nt,nt,nt,nt
C=Cc1ccc(N=Cc2c(O)ccc3ccccc23)cc1,-16,-37,5,4,-12,4,nt,nt,nt,nt
C/C(=N\NC(=O)c1nnn(-c2nonc2N)c1-c1cccs1)c1ccc(C)cc1,-9,-7,-16,103*,10,7,104*,72*,16,6
NC(=O)C1CC(=O)N(c2ccc(OCc3c(Cl)cccc3Cl)cc2)C1 (stereo not given),1,5,0,44*,-4,32,24,15*,15,20
CC1=C(C(=O)N(C)C)CC(CC(=O)NCCc2ccccn2)C(=O)N1CCCN1CCCC1=O (stereo not given),nt,nt,nt,49*,-9,nt,44*,0,6,10
COCCn1nnnc1C(c1ccc(O)c(OC)c1)N1CCc2ccccc2C1 (stereo not given),-8,-17,-3,86*,84*,7,103*,1,97*,9
Cc1cc(C(c2ccc(O)cc2)c2cc(C)c(O)cc2C)c(C)cc1O,19,29,58*,113*,85*,5,131*,77*,78*,41*
CC(C)(C)CN1CCNC(=O)C1CC(=O)NCCc1ccccc1F (stereo not given),-36,-30,6,nt,nt,20,nt,2,nt,5
O=[N+]([O-])c1c(Nc2ccc(Br)cc2)ccc2nonc12,-4,-10,-7,3,-12,13,nt,nt,nt,nt
CCCCCCCCN1C(=O)[C@H](CC(=O)NCCCCc2ccccc2)C[C@@]2(C(=O)OC)CC(C)(C)CC=C12,nt,nt,nt,-1,-17,nt,nt,nt,nt,nt
c1ccc(C2CNCCc3ccccc32)cc1 (stereo not given),0,-16,-3,64*,74*,0,95*,1,92*,8
SMILES,CHO parental Ca,OX1R antag-1,GPR7 antagonist,TAAR1 ag,TAAR1 antag,OX1R antag-2,TAAR1 ag confirm,Ga16 ag counter,TAAR1 desensitize,Ga16 antag count
CC(O)(c1cccnc1)c1nc(-c2ccc3ccccc3c2)cs1 (stereo not given),nt,nt,nt,1,-5,nt,nt,nt,nt,nt
CN(C)CCNc1ncnc2c1ncn2[C@H]1CN(CCc2ccccc2)C[C@@H](CO)O1,nt,nt,nt,58*,-16,nt,48*,-1,7,4
Cc1ccn2cc(-c3cccc(NC(=O)C(C)C)c3)nc2c1,-6,-11,8,0,-6,20,nt,nt,nt,nt
Nc1c(NCCC2=CCCCC2)c(=O)[nH]c(=O)n1Cc1ccccc1,-18,-34,-8,55*,-13,11,68*,2,28,7
CCOC(=O)N1CCC(NC(=O)c2ccc3c(c2)sc2nc(-c4cccc(OC)c4)cn23)CC1,nt,nt,-10,nt,nt,nt,nt,nt,nt,nt
CCCc1c(-c2ccccc2Br)ncn1Cc1ccccc1OC,nt,nt,nt,2,10,nt,nt,nt,nt,nt
O=C(COc1ccccc1)NNC(=O)c1cc2ccccc2oc1=O,-5,-21,-5,45*,1,23,72*,3,43,6
Nc1nccc(/C=C/c2c(F)cccc2Cl)n1,-12,-24,5,-1,-5,28,nt,nt,nt,nt
COc1ccccc1CCN1C(=S)NC(C)(C)CC1(C)O (stereo not given),-21,-28,-4,51*,6,26,74*,0,43,9
CC(=O)c1ccc(N2CCN(C(=S)Nc3cc(C)ccc3C)CC2)cc1,-4,-6,-4,7,-2,-2,nt,nt,nt,nt
COc1ccc(N(CC(=O)NCc2ccc(C)cc2)S(=O)(=O)c2ccccc2[N+](=O)[O-])c(OC)c1,-10,8,6,10,5,45,nt,nt,nt,nt
COCCNC(=O)C1CCC(CNS(=O)(=O)c2cccc3nsnc23)CC1 (stereo not given),-4,7,-13,5,-11,24,nt,nt,nt,nt
COc1cccc(N=Nc2c(N)[nH]n3c(=O)cc(-c4ccccc4)nc23)c1,-19,-10,14,4,2,0,nt,nt,nt,nt
CCOc1ccc(NC(=O)Cn2ncc3ccccc32)cc1,nt,nt,-2,-2,4,nt,nt,nt,nt,nt
O=C(C1CC1)N1CCc2cc(S(=O)(=O)NCc3ccccc3)ccc21,4,-16,-9,68*,37,18,5,8,15,18
O=C(Nc1ccccc1)Nc1ccncc1,1,1,-6,82*,53*,8,97*,6,86*,8
